The source of these data is the EternaBench riboswitch data.

The data set deals with MS2 coat protein. Nature of the data set: apparent Kd, MS2 coat protein; higher = weaker binding; RNA-MaP array; FMN 200 µM where present. In short, it runs like this: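 Designs were transcribed by stalled E. coli RNA polymerase on Illumina sequencing-chip clusters. They were titrated with SNAP-549-labelled MS2 coat protein from 0.7 or 1.5 nM, doubling to 3 µM, in 100 mM Tris-HCl pH 7.5, 80 mM KCl, 4 mM MgCl2, BSA, DTT, yeast tRNA and Tween-20, without and then with constant ligand. The apparent Kd is the median of filtered per-cluster fits after normalisation of green signal to red-channel RNA signal and control-cluster median Fmax.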

The mark [1] stands for this setting: designed as: OFF switch for flavin mononucleotide, no ligand.
Where [2] appears, read: ligand present: flavin mononucleotide, designed as: OFF switch for flavin mononucleotide.
[3] abbreviates: designed as: ON switch for flavin mononucleotide, no ligand.
Setting [4] is: ligand present: flavin mononucleotide, designed as: ON switch for flavin mononucleotide.

By apparent Kd is commonly meant a dissociation constant that holds for the conditions of the assay. Turning to “AAAAAGUCAGGAUAUGUCAAAGGUCACGAAAGUGACAAAGGACAGAAGGGACAUGAGGAUCACCCAUGUAAAAA”, the “apparent Kd” value runs as follows: under setting [1], 30.2 nM; under setting [2], 46.1 nM.
The corresponding values for “UUAAAUCAUGUAGGAUAUGCAUGGCGAAGCUACGCAGAAGGACAUGAGGAUCACCCAUGUGCUAGCGUCUGAGAACAGAUGCAA” are 42 nM and 235 nM.
Regarding “UUUUGACAUGAGGAUCACCCAUGUGAGGAUAUGGAGCGCGACCGCGCGGUCGCGUACACCAGAAGGCGCAGGAA”, the “apparent Kd” value is 40.3 nM under setting [1] and 70.8 nM under setting [2].
Consider “AAACAUGUCCGAGGAUAUCUGGAAACAUUUCCAAGAGAAGGCGGACAUGAGGAUCACCCAUGUCUCUCCUCAUCAAAUCCGAGU”, for which the “apparent Kd” value is, setting by setting: under setting [1], 9.24 nM; under setting [2], 89.3 nM.
The corresponding values for “UAUUAGCUAGGAUAUACAUGAGGAUCACCCAUGUCACGGGUCAACUUGUCCUAUGCGUGUAGAAGGAGCGACCC” are 17.7 nM and 21.7 nM.
For the sequence “AGAGCCUCGUGAGGAUAUACAUGAGGAUCACCCAUGUAAAUGAAUGAACGGUGGAAACACCGAAUGUAGAAGGCACGAGGCUCA”, the “apparent Kd” value is, setting by setting: under setting [1], 37.9 nM; under setting [2], 223 nM.
For “UGGUACUAGGGAGGAUAUGGGAAGAUACAUGAGGAUCACCCAUGUUUAAGAAUGCCGAGAGGCAACUAGAAGGCCCUAGUACAU”, the “apparent Kd” value is, setting by setting: under setting [3], 537 nM; under setting [4], 18.7 nM.
In the case of “CAGCGGUGAGGAUAUACGUAGGUACAGAUCUGUGUGUUCCUACAUGAGGAUCACCCAUGUAGAAGGCAUGGCUG”, the “apparent Kd” value by setting is: under setting [1], 43 nM; under setting [2], 140 nM.
Regarding “AAGUGUCCUAAGGAUAUCGAAGCUAUCGGCUGCCGAGAAGGUAGGACAUGAGGAUCACCCAUGUACCGUGAGCC”, the “apparent Kd” value reads like this: under setting [1], 68.1 nM; under setting [2], 29.8 nM.
With “AGAAACUACGAGAAGGACAUAUGACCAAGAACAAACAUGAGGAUCACCCAUGUAGGAUAUCGUAGUUUCAGGAUCGUGAGAUCA”, the “apparent Kd” value was found to be 6.29 nM under setting [1] and 12.9 nM under setting [2].
The corresponding values for “GUUCUGCCUCCUGCCGGAACAUGAGGAUCACCCAUGUUGCCUGAGGAUAUCCUAUGGCUCCCACAGGAGAAGGCAGGCAACAUA” are 86.2 nM and 371 nM.
On to “GGCUUGCAGCUAGGAUAUGGGCGAUCACAUGAGGAUCACCCAUGUCAACAUCAAAACAAGAUUAACCAGAAGGAGCCGCGGGUC”, for which the “apparent Kd” value turned out to be 21.3 nM under setting [3] and 705 nM under setting [4].
As to “UAAUAAAGUGUGAGGAUAUGCUGGUCCAUAGAUCAGCAGAAGGCACAUGAGGAUCACCCAUGUAAUAUAUAAAU”, the “apparent Kd” value under setting [1] turned out to be 28.4 nM and the “apparent Kd” value under setting [2] was found to be 145 nM.
The corresponding values for “CAGACCGGCAUAGGAUAUGUCGACAUGAGGAUCACCCAUGUAAGCCUUGUCUGGUCCGGUGUGUGACAGAAGGAUGUCGGCCAU” are 37.7 nM and 26.4 nM.
In the case of “GUGUCUAACUAGAAGGCCGUAUGCAAAGCAUACGGAGGAUAUGGGUUCCGGAAACGGACAUGAGGAUCACCCAUGUGGCACAAA”, the “apparent Kd” value came to 94.3 nM under setting [3] and 13.4 nM under setting [4].
With “GAGACUACCGAGAAGGGCAUAUUAAGACUCUUCGUACUACGCCUAGACAUGAGGAUCACCCAUGUGCAGGAUAUCGAGCGGCUC”, the “apparent Kd” value reads like this: under setting [1], 6.38 nM; under setting [2], 6.05 nM.
On to “AAAUAAACUAGCAUAAUAACCUCACAUGAGGAUCACCCAUGUAAGGAUAUCUGUCCUAAAAGGACAGAGAAGGUACGUGCUAGG”, for which the “apparent Kd” value runs as follows: under setting [1], 4.72 nM; under setting [2], 4.88 nM.
The like results for “UCUAGACAUGAGGAUCACCCAUGUGAGGAUAUGAUGCGAUCGUCGAAAGACGAUAGCAUCAGAAGGCACGUAUG” were, in that order, 65.1 nM and 113 nM.
Take “UCGAUUAUACAAGGAUAUCAAUUGUAAUUGAGACUUACAUGAGGAUCACCCAUGUUAAUAUUUUUUGAGAAGGUGUAUUUUCAG”: the “apparent Kd” value is 47.3 nM under setting [3] and 26.8 nM under setting [4].
Take “ACAUUUUAUGCAGGAUAUUGACAUAGGAUUAAACAAGAAGGGCAUUACAUGAGGAUCACCCAUGUUUUAUUGGUAUAUAAGUUC”: the “apparent Kd” value under setting [2] came to 14 nM.
“GCCAUCGCAUGAGGAUAUGCUCGGGUUUCCCGAGCAGAAGGCAUGUCACAAGACAUGAGGAUCACCCAUGUAGUUAAGAUGGCA”: the “apparent Kd” value came to 190 nM under setting [3] and 9.98 nM under setting [4].
Regarding “UUUUAGUGAGGAUAUGUGGCUUCGAUCGUGAGAUCGAGGCUACAGAAGGCACAUGAGGAUCACCCAUGUUCCUA”, the “apparent Kd” value runs as follows: under setting [1], 16.6 nM; under setting [2], 81.7 nM.
For “GUGGUAUUCGUAGGAUAUCCGUCGCCACCGUGUGGAGAAGGACGAACAUGAGGAUCACCCAUGUAUCAUGGUGUGGACGUUGUC”, the “apparent Kd” value is, setting by setting: under setting [1], 80.2 nM; under setting [2], 88.4 nM.
Consider “GACAAUCUAUCUGAGGAUAUCAUGAAAAAAACAUGAGGAUCACCCAUGUGCAGGAAAACUGCAUAUGAGAAGGCAGAUAGAUUGC”, for which the “apparent Kd” value reads like this: under setting [3], 678 nM; under setting [4], 27.4 nM.
With “AUUAUAUAGACAGGAUAUUGAUUAUUAUUUUAACAUGAGGAUCACCCAUGUAACCUUAUGUGUAGCAAGAAGGGUCAUUUAUUA”, the “apparent Kd” value by setting is: under setting [1], 84.3 nM; under setting [2], 185 nM.
The like results for “AUAUCGUUAUCAGGAUAUGGACAGGCCUGUCCGUAUUGAGACAGUAACAUGAGGAUCACCCAUGUCCAGAAGGGAUCGAUGUAU” were, in that order, 54.2 nM and 48.6 nM.
“CACAGGGAUUCAGGAUAUAUUAGCCGAGGCCGCGUAGAAGGGAAAUCCUGACAUGAGGAUCACCCAUGUUAACCCGCCUUCCAU”: the “apparent Kd” value reads like this: under setting [3], 37.6 nM; under setting [4], 42 nM.
The like results for “GAAUUCGCAUGAGGAUAUGCACUCAUUUCAUGUGCAGAAGGUAUAACAUUAGACAUGAGGAUCACCCAUGUAUUGGUCAUUAAC” were, in that order, 13.7 nM and 12.1 nM.
Regarding “CGAUAGGACAGAGGAUAUACACAUGAGGAUCACCCAUGUAAUUACAAUUCUUGUGGUUCUUCCAUGUAGAAGGCUGUCCUAUCG”, the “apparent Kd” value runs as follows: under setting [1], 113 nM; under setting [2], 335 nM.
With “ACAUGAGACUAAGGAUAUGAUGUACCUAUAUGUGACAUGAGGAUCACCCAUGUGGUAAGUAUGAUUCAGAAGGUAGAGAUAUGU”, the “apparent Kd” value under setting [3] stood at 98.7 nM and the “apparent Kd” value under setting [4] stood at 32.6 nM.
For “GAUUCACAUGAGGAUCACCCAUGUCGUUUUAUGGGAGGAUAUACGUGGACCGUAGUCCGCGUAGAAGGCCUAAUUG”, the “apparent Kd” value runs as follows: under setting [3], 102 nM; under setting [4], 30.4 nM.
The corresponding values for “GGGUAUAAACCCGUCUCCGCUCAACCAGAAGGGCACGAUAAUAUUACAUGAGGAUCACCCAUGUUGCAGGAUAUGGUGAGCCUC” are 363 nM and 66.9 nM.
Regarding “AUCAUCUUGUCAGGAUAUGCGUGUCAACGAAAGUAGACAAUCUUGAUAACAUGAGGAUCACCCAUGUAGAAGGGACGAGAUGAU”, the “apparent Kd” value by setting is: under setting [1], 21 nM; under setting [2], 21.9 nM.
With “ACAUGAGGAUCACCCAUGUUCACAUAGGAUAUUGAUUAUAUUGGAUAUAUUUUUUUUAUAAUACACAAGAAGGAUGCAAGAUGG”, the “apparent Kd” value amounted to 19.3 nM under setting [3] and 16.3 nM under setting [4].
Turning to “UCACGGGACUAAGGAUAUAUGUGUACCAUUUUCAUAGAAGGUAGAAUGUUUGAUCAUAAACUAAACAUGAGGAUCACCCAUGUU”, the “apparent Kd” value turned out to be 27 nM under setting [1] and 25.1 nM under setting [2].
Take “CCAUGGUGGGCAGGAUAUCGUCCAGCUUGCGGACGAGAAGGGCCAGAACAUGAGGAUCACCCAUGUGAAAGGCGGGUUGUCCAA”: the “apparent Kd” value by setting is: under setting [1], 21.6 nM; under setting [2], 103 nM.
Consider “UUUGCAUUCCGAGGAUAUUCAUUUAAUGACUUCACAUGAGGAUCACCCAUGUGGCGAUAGCGCCGGGAGAAGGCGGUUUGCUUU”, for which the “apparent Kd” value amounted to 23.1 nM under setting [3] and 25.7 nM under setting [4].
Take “AUCAGCUCGUCAGGAUAUACGUCACGGCGUCAGCAGUGUGGUAAGAUCACAUGAGGAUCACCCAUGUAGAAGGGACGAGCUGAU”: the “apparent Kd” value is, setting by setting: under setting [1], 19.5 nM; under setting [2], 226 nM.
The like results for “UAGGUCGCAGGAUAUGCUGGGUGCAUAUCUUAGUGCAGGAGACAUGAGGAUCACCCAUGUAGAAGGGCGCGCUG” were, in that order, 44.9 nM and 124 nM.
On to “GGGCUGGUAACAGGAUAUCGUGCCUGGCCGGAUUACAUGAGGAUCACCCAUGUCGUUGGAACCAACGAGAAGGGUUGCCUCCCA”, for which the “apparent Kd” value is, setting by setting: under setting [3], 371 nM; under setting [4], 102 nM.
As for “UUGGACGUCGUAGGAUAUGUAGGAUAUGCCUACAUGAGGAUCACCCAUGUUGACAUGGAAGAAGGACAGAAGGACGAUGUCCAU”, the “apparent Kd” value under setting [3] worked out at 108 nM and the “apparent Kd” value under setting [4] stood at 6.64 nM.
As to “AAUAACAGAGGAUAUACGAAAAUAAGCGGAAACGCAAAGGGACAUGAGGAUCACCCAUGUAGAAGGCUGGAUAA”, the “apparent Kd” value is, setting by setting: under setting [1], 32.6 nM; under setting [2], 183 nM.
The like results for “GGUCCACAUGAGGAUCACCCAUGUUAGGAUAUCUCCUGCCUCCUAAAUGGAAGCAGACAGAGAAGGAACAUCAA” were, in that order, 21.9 nM and 84.4 nM.
The corresponding values for “AAUUCACAUGAGGAUCACCCAUGUCAGGAUAUGGUUUCACGUUUUUCUUUUCUUGAUUCCAGAAGGGACAGCUA” are 65.6 nM and 82 nM.
Consider “CUGAUGUUAGGAUAUCAGGUUGUGCGCGAAGGCGGGCGGCAUGAGAAGGAACAUGAGGAUCACCCAUGUGACGA”, for which the “apparent Kd” value amounted to 29.4 nM under setting [1] and 85 nM under setting [2].
With “GCGCAAGCAUGAGGAUAUUUAUUAAAUAAUAAUAAAGAAGGCAUGUCAAAUGACAUGAGGAUCACCCAUGUUGGCAAAAUGCGC”, the “apparent Kd” value amounted to 45.9 nM under setting [3] and 9.77 nM under setting [4].
For the sequence “GCAGCGUAUGUAGGAUAUCGGUCAGUUUCUGAUCGAGAAGGACAUGAGGAUCACCCAUGUAAAUUACCGACAUUGUCGGGCUGC”, the “apparent Kd” value stood at 6.5 nM under setting [1] and 8.25 nM under setting [2].
Regarding “GACAUGAGGAUCACCCAUGUCCGGGCCAAGAGAAGAAAUACCAGAAGGACCGGCAGAAAUGUGCGGUAGGAUAUGGGAUUCGUG”, the “apparent Kd” value runs as follows: under setting [3], 36.4 nM; under setting [4], 9.15 nM.
